kcat/Km, Km and kcat data for 3 proteins are collected here from ChEMBL document CHEMBL1250451, “Mechanistic insights into a Ca2+-dependent family of alpha-mannosidases in a human gut symbiont” (Nat Chem Biol, 2010).

Substitutions are numbered along the chain they refer to. Names and notes keep the numbering of the source.

Format in all cases: protein assay
Substrate in series [1]: O=[N+]([O-])c1ccc(O[C@H]2O[C@H](CO)[C@@H](O)[C@H](O)[C@@H]2O)cc1
The experiment in a line: Ratio of Kcat to Km for Bacteroides thetaiotaomicron GH92 alpha-mannosidase GH92 alpha-mannosidase 4073 assessed as mannose release after 16 hrs by HPLC.

Substrate in series [2]: O=[N+]([O-])c1ccc(O[C@H]2O[C@H](CO)[C@@H](O)[C@H](O)[C@@H]2O)cc1
Description: (§1) Activity of Bacteroides thetaiotaomicron GH92 alpha-mannosidase GH92 alpha-mannosidase 4073 assessed as mannose release after 16 hrs by HPLC. The essentials:
(§2)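 Yeast mannan or ovalbumin (mostly high-mannose N-glycans) at 1 mg ml−1 was incubated with recombinant IMAC-purified enzyme from E. coli. The methods give enzyme at 2 μM and the table footnote gives 1 μM. Buffer was 100 mM sodium HEPES pH 7.0 with 1 mg ml−1 BSA and 2 mM CaCl2. Aliquots were taken at 1 and 16 h and boiled 10 min. Mannose was measured by HPLC and scored by signal: >500 nC +++, 200–500 ++, <200 +.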

Substrate in series [3]: OC[C@H]1O[C@H](O[C@H]2[C@H](O)[C@H](O)[C@@H](O)O[C@@H]2CO)[C@@H](O)[C@@H](O)[C@@H]1O
The description is as §1. In outline: as §2

Substrate in series [4]: O=[N+]([O-])c1ccc(O[C@H]2O[C@H](CO)[C@@H](O)[C@H](O)[C@@H]2O)cc1
The experiment in a line: (§3) Activity of Bacteroides thetaiotaomicron GH92 alpha-mannosidase 2199 E537A mutant assessed as as mannose release after 16 hrs by HPLC relative to wild type enzyme.

Substrate in series [5]: OC[C@H]1O[C@H](O[C@H]2[C@@H](O)[C@H](O)[C@@H](CO)O[C@@H]2O)[C@@H](O)[C@@H](O)[C@@H]1O
The description is as §3.

Substrate in series [6]: O=[N+]([O-])c1ccc(O[C@H]2O[C@H](CO)[C@@H](O)[C@H](O)[C@@H]2O)cc1
Description: (§4) Ratio of Kcat to Km for Bacteroides thetaiotaomicron GH92 alpha-mannosidase 2199 E537A mutant assessed as as mannose release after 16 hrs by HPLC relative to wild type enzyme.

Substrate in series [7]: OC[C@H]1O[C@H](O[C@H]2[C@@H](O)[C@H](O)[C@@H](CO)O[C@@H]2O)[C@@H](O)[C@@H](O)[C@@H]1O
Described as §4.

Substrate in series [8]: O=[N+]([O-])c1ccc(O[C@H]2O[C@H](CO)[C@@H](O)[C@H](O)[C@@H]2O)cc1
The experiment in a line: (§5) Activity of Bacteroides thetaiotaomicron GH92 alpha-mannosidase 2199 E537Q mutant assessed as as mannose release after 16 hrs by HPLC relative to wild type enzyme.

Substrate in series [9]: OC[C@H]1O[C@H](O[C@H]2[C@@H](O)[C@H](O)[C@@H](CO)O[C@@H]2O)[C@@H](O)[C@@H](O)[C@@H]1O
Described as §5.

Substrate in series [10]: O=[N+]([O-])c1ccc(O[C@H]2O[C@H](CO)[C@@H](O)[C@H](O)[C@@H]2O)cc1
The experiment in a line: (§6) Ratio of Kcat to Km for Bacteroides thetaiotaomicron GH92 alpha-mannosidase 2199 E537Q mutant assessed as as mannose release after 16 hrs by HPLC relative to wild type enzyme.

Substrate in series [11]: OC[C@H]1O[C@H](O[C@H]2[C@@H](O)[C@H](O)[C@@H](CO)O[C@@H]2O)[C@@H](O)[C@@H](O)[C@@H]1O
The description is as §6.

B1: Alpha-1,2-mannosidase, putative (BT_4073) (Bacteroides thetaiotaomicron), Q8A0E8 (protein)
chain: MYKASANILIACSFLWLTACSSAGVVTEDLIPTDYVNPFIGASTSVGAAGVYHGLGKTFPGATTPYGMVQVSPNTITGGDNSSGYSDEHKTIEGFAFTQMSGVGWFGDLGNFLVMPTTGELQKIAGKEDGSIKGYRSSYDKATETAKAGYYSVELTDYKIKVESSATPHCGILQFTFPSNEQSRIQIDLARRVGGTSTSQYVKVLDDYTIQGWMKCTPDGGGWGNGEGNSDYTVYYYAQFSKPLSNYGFWSADIPDEWVRKRDEVVSIPYLTRISQAPVIKDKKELEGKHLGFFTEFPTKEGEQVEMKVGISFVDMEGAANNFKQEIASKNFAQVKQEASDLWNKELSRIRISGGTDDEKTVFYTSLYHTMIDPRIYTDVDGRYIGGDKKVHEQDGTFTKRTIFSGWDVFRSQFPLQAMINPRLVSDALNSLITMADQSRREYYERWELLNSYSGCMIGNPALSVLADAYMKGIRTYDVEKAYQYAVNTSAKFGNDSLGYTPEPLSISYTLEYAYADWCVAQLAKALGKEEDAKRFYEKGQAYRNMFDAEKGWFRPRNADGSWKAWPENALTEEWYGCIESNAYQQGWFVPHDVPGMVELMGGKEEVIANLTNLFDHTPSDMLWNDYYNHANEPVHFVPFLFNQLDVPWYTQKWTRYICKNAYANKVEGIVGNEDVGQMSAWYILAASGIHPSCPGNTRMEITSPVFDKVEFNLDSKYHQGKVFTIIAHNNNTNNLYIQKALLNGKEYNKCYLDFAEIAAGGTLELFMGDKPNTEWGVLSNI
For B1, in series [1], the kcat/Km was found to be 2.33 M⁻¹ s⁻¹. Also, in series [2], the Km turned out to be 1800 µM and the kcat worked out at 0.0045 s⁻¹. Besides, the Km in series [3] came to 270 µM.

B2: Alpha-1,2-mannosidase (BT_2199) (Bacteroides thetaiotaomicron), Q8A5N9 E537A (protein)
chain: MVTRLFFLSICFPFLLTSCQQSKKTVEFVDYVNPLMGTESTFAFSHGNTYPAVAVPWGMNFWSPQTGENGSGWMYTYTDSLMRGFRQTHQPSPWINDYGTFSIMPLAGELKMSHKERLVPFSHQQEKATPYNYSVTFNNGLQTSLSATSRGAVFEVSFPEKEDQYVVVDAYNGGSSITIEPEKRLVKGATRYNNGGVPDNFANYFMMEFSHPVIEYGTYNGDTLLHHQTDVAADYTCAYLKFDVPAGEKLTIRTASSFISPEQAAINFNREVADADVQLISGKAREQWNNYLGRVEAEGGTDEQLRTFYSCLYRTLLFPREFYEFDSQGNPVYYSPYDGNVHDGYMYTDNGFWDTFRAVHPLFTLLYPEVSERVTQSIINAYNESGFMPEWASPGHRGCMIGNNSVSLLVDAWMKGIQTVDAEKALEAMIHQTQARHAEIASVGRDGFEYYDKLGYVPYPEVPEATAKTLEYAYADWCIARFAESLGKQDIADQYYQKAPNYRNLYYPEHGFMWTKDAKGNWRDRFDATEWGGPFTAGSSWHWTWSVFHDPEGLSELMGGHEPMIARLDSMFVAPNTYNYGTYGFVIHEIAEMVALNMGQYAHGNQPVQHAIYLYDYIGQPWKTQYHLRNVMDKLYNSGSKGYCGDEDNGQTSAWYVFSAMGFYPVCPGMPEYAIGSPLFKKVTLHLPEGKNFVVSAADNAADRPYIRKALLNGQEFTRNYLTHDELKQGGELNLSMDSVPNQQRGTQPADFPYSYSK
On to B2, for which the values for the Michaelis constant (Km) result in [4] and in series [5] were “Not Active” and 874 µM, respectively. Also, the results for the catalytic constant (kcat) result in [4] and in [5] were “Not Active” and 0.00045 s⁻¹, respectively. Besides, the specificity constant (kcat/Km) turned out to be 0.383 M⁻¹ s⁻¹ in [6] and 0.517 M⁻¹ s⁻¹ in [7].

B3: Alpha-1,2-mannosidase (BT_2199) (Bacteroides thetaiotaomicron), Q8A5N9 E537Q (protein)
chain: B2 chain with A537Q
As to B3, the Km is 3100 µM in [8] and 571 µM in series [9]. The values for the kcat in series [8] and in series [9] were 0.06 s⁻¹ and 0.000433 s⁻¹, respectively. Moreover, the values for the kcat/Km in series [10] and in series [11] were 19.5 M⁻¹ s⁻¹ and 0.767 M⁻¹ s⁻¹, respectively.
